Data: ChEMBL document CHEMBL1158827, “Free-radical-scavenging and xanthine oxidase inhibitory constituents from Stereospermum personatum” (J Nat Prod, 2005)
pIC50: −log10 of the molar value. The source made the active and inactive calls. No cut-off for these calls is given here.

What was measured:
[1] = Antioxidant activity assessed as DPPH scavenging activity; format: functional
How it was run: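 SC50 is the concentration scavenging 50% of the DPPH free radical under the assay conditions. It was obtained by linear regression over at least five concentrations, each in triplicate, and reported as the mean.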

[2] = target: T1, Xanthine dehydrogenase/oxidase (Homo sapiens, UniProt P47989); assay: Inhibition of xanthine oxidase at 132 uM
T1 sequence (P47989 whole entry): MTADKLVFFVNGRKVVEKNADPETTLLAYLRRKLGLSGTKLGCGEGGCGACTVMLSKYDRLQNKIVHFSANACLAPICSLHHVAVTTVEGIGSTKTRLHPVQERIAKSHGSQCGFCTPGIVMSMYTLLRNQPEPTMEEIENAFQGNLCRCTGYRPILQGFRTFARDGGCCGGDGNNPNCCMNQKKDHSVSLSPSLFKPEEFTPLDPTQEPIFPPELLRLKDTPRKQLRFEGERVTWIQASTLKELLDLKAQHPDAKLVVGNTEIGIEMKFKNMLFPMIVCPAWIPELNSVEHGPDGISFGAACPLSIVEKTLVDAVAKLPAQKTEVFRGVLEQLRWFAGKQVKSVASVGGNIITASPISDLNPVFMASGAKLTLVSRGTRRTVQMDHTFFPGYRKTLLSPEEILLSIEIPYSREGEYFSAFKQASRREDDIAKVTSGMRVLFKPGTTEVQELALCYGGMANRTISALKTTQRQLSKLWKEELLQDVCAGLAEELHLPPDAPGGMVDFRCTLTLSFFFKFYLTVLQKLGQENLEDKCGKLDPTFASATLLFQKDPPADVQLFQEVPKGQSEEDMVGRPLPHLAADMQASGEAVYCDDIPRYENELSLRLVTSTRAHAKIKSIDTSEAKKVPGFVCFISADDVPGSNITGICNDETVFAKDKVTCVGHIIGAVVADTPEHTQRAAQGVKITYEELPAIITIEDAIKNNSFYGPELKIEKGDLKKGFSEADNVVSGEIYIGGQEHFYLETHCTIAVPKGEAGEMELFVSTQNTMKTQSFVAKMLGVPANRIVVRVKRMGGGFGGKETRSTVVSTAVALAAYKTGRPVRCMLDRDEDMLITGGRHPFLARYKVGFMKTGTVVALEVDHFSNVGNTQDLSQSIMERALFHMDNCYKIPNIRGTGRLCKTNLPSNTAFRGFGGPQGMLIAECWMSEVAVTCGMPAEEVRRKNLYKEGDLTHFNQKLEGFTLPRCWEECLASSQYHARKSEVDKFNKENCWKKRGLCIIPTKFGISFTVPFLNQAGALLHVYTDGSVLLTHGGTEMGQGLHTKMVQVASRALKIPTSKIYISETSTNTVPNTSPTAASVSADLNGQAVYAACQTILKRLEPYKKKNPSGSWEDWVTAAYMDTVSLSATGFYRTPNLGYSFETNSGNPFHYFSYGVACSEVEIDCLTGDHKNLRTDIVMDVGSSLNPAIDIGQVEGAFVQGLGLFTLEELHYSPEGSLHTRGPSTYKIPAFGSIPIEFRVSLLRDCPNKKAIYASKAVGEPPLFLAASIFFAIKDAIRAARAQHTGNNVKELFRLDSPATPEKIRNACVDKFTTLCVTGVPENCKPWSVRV

[3] = target: T1, Xanthine dehydrogenase/oxidase; assay: Inhibition of xanthine oxidase at 50 ug/ml
How it was run: (§1)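 Single-concentration screen at 50 µg/mL. Samples showing less than 10% activity at this level were not carried forward to IC50 or SC50 determination.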

[4] = Antioxidant activity assessed as DPPH scavenging activity at 50 ug/ml; format: functional; how it was run: as §1
[5] = target: T1, Xanthine dehydrogenase/oxidase; assay: Inhibition of xanthine oxidase

| inhibition at 132 µM [2] [%] | Activity [3] | pIC50 [5] | Structure (SMILES) | SC50 [1] [µM] | Activity [4] |
| --- | --- | --- | --- | --- | --- |
| 23.6 |  |  | COc1cc(C[C@]2(O)CO[C@@H](c3ccc(O)c(OC)c3)[C@@H]2CO)ccc1O [OLIVIL] | 15.1 |  |
|  | Not Active |  | COc1ccc2c(c1)C(=O)c1c(ccc(CCC(C)=O)c1C)C2=O [STEREQUINONE G] |  | inactive |
|  | Not Active |  | COc1ccc2c(c1)C(=O)C1(O)C(=CC3=C(C)CCC3=C1C)C2=O (stereo not drawn) [STEREQUINONE I] |  | inactive |
|  |  |  | Cc1c(C)c2c(c(C)c1O)CCC(C)(C(=O)O)O2 (stereo not drawn) | 15.9 |  |
|  | Not Active |  | Cc1c(CCC(C)O)ccc2c1C(=O)c1ccccc1C2=O (stereo not drawn) [STEREQUINONE H] |  | inactive |
|  |  | 3.67 | COc1cc(C[C@@H](CO)[C@H](CO)Cc2ccc(O)c(OC)c2)ccc1O [(+)-SECOISOLARICIRESINOL] | 12.5 |  |
|  | Not Active |  | CC1=CCc2c1cc1c(c2C)C(=O)c2ccccc2C1=O [STEREQUINONE A] |  | inactive |
|  |  | 3.96 | COc1cc(C[C@@H]2COC[C@@H]2C(O)c2ccc(O)c(OC)c2)ccc1O (stereo partly drawn) | 15.2 |  |
|  |  | 3.99 | COc1cc([C@H]2c3cc(O)c(OC)cc3C[C@@](O)(CO)[C@@H]2CO)ccc1O | 17.4 |  |
|  | Not Active |  | CC(=O)CCc1ccc2c(c1C)C(=O)c1ccccc1C2=O [STEREQUINONE F] |  | inactive |
|  | Not Active |  | COc1cc(COC/C=C/c2cc(OC)c(OC)c(OC)c2)ccc1O | 7.58 |  |
|  | Not Active |  | COc1cc(/C=C/C(=O)O)ccc1O [FERULATE] | 32.5 |  |
